The EternaBench riboswitch data

Tested on: MS2 coat protein
Test: apparent Kd, MS2 coat protein; higher = weaker binding; RNA-MaP array; FMN 200 µM where present
Outline: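 The apparent Kd comes from binding curves fitted cluster by cluster, filtered, and summarised as a median. Those curves followed SNAP-549-labelled MS2 coat protein from 0.7 or 1.5 nM, doubling to 3 µM, on Illumina sequencing-chip clusters where stalled E. coli RNA polymerase had transcribed the designs, without and then with constant ligand. The buffer was 100 mM Tris-HCl pH 7.5, 80 mM KCl, 4 mM MgCl2, BSA, DTT, yeast tRNA and Tween-20, and green signal was normalised to red-channel RNA signal and control-cluster median Fmax.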

[1] = designed as: OFF switch for flavin mononucleotide, no ligand
[2] = ligand present: flavin mononucleotide, designed as: OFF switch for flavin mononucleotide
[3] = designed as: ON switch for flavin mononucleotide, no ligand
[4] = ligand present: flavin mononucleotide, designed as: ON switch for flavin mononucleotide

Row | Sequence | apparent Kd [1] | apparent Kd [2] | apparent Kd [3] | apparent Kd [4]
1 | GGAUAGGACAGAGGAUAUACGUGCUAGAGAUACUAGCAAAAUUUCCUCACAUGAGGAUCACCCAUGUAGAAGGCUGACCUAUCG | 0.0149 µM | 0.412 µM | – | –
2 | GUCAGCUCGUGAGGAUAUACAUGUGCUGGAGACAGCACUAUUAAAUUCACAUGAGGAUCACCCAUGUAGAAGGCACGAGCUGAU | 0.0152 µM | 0.0186 µM | – | –
3 | CGAUAUUAUGCAGGAUAUCUCCCUUGAAUGUGGAGAGAAGGGCAUAGGGAGACAUAAGCCUUAUUACAUGAGGAUCACCCAUGU | 0.0103 µM | 0.00931 µM | – | –
4 | UACUCAUGUGAGAAGGGACGUAUCUCCAUGAGGGCAGGGCUAUUAGGGAAGUCAGGAUAUCACAUGAGGAUCACCCAUGUGACG | 0.00691 µM | 0.00733 µM | – | –
5 | AUGAGGUCAGGAUAUGCAUGGCGGGACUUGCGUCGUGGCGUGGAGAAGGGACAUGAGGAUCACCCAUGUGGAGU | 0.0914 µM | 0.0505 µM | – | –
6 | CGGUGCUGAGGAUAUACAUGAGGAUCACCCAUGUGUUCUAGCUAGCGUACUGGCAGAUGUAGAAGGCGGUACUG | 0.0182 µM | 0.0757 µM | – | –
7 | UUGUUGUAUGUAGGAUAUGCGUAUUGUUAUUAUGCAGAAGGACAUGAGGAUCACCCAUGUAUAUUAUUAUUAUAUAUUAUAUAU | 0.0263 µM | 0.0435 µM | – | –
8 | CUACCUUAUGAGAAGGCGAUCAUGAAACAUGAUCGAGGAUAUCAUGUAAACAUGAGGAUCACCCAUGUAUGGGUAUUAUGGUAU | – | – | 0.0915 µM | 0.0254 µM
9 | AACUCGUCAGGAUAUGCGCACAGAUAAUACGCUUCACAAUUGCAGAAGGGACAUGAGGAUCACCCAUGUAAAUA | 0.0363 µM | 0.0268 µM | – | –
10 | AUUUUAAAGGGAGGAUAUACAUGAGGAUCACCCAUGUAAACGUGAGGAUCACCCAUGUUAACAAUGUAGAAGGCCUAUAUCUAU | 0.0411 µM | 0.031 µM | – | –
11 | UUAGCGUAAGUAAGGAUAUGCUGGUCGAAAGACCAGCAGAAGGUACAUGAGGAUCACCCAUGUGGAUUCGUUAU | 0.0278 µM | 0.0926 µM | – | –
12 | UGGUACAUGGGAGGAUAUCCUCAAGAGACAUGAGGAUCACCCAUGUAUUAUAUGCCUCUUGGCAUGGAGAAGGCCCAUGUACCU | – | – | 0.0562 µM | 0.0554 µM
13 | GGCAAGUCAGGAUAUGCGAAGUCAGGACACACACUGACGAAGCAGAAGGGACAUGAGGAUCACCCAUGUAAGCC | 0.0319 µM | 0.0199 µM | – | –
14 | GGUACUCAAAGAGUACCAAUACGAACAUGAGGAUCACCCAUGUAGGAUAUGCUACUCAAAGAGCAGCAGAAGGACAUGUGCCUA | 0.0177 µM | 0.125 µM | – | –
15 | CCGUUUUGAGGAUAUCCACCCUCAUACAUGAGGAUCACCCAUGUUCACCCUUGGGUUCCCGGAGAAGGCAGUUUUC | 1.12 µM | 0.828 µM | – | –
16 | CGCGAAUUACAGAAGGGACAAGGGAUAAAACCCAGGUCUUGCAGUAGACAUGAGGAUCACCCAUGUCAGGAUAUGUAGAGAGUU | 0.0172 µM | 0.0955 µM | – | –
17 | UGAUAGGACAGAGGAUAUACGUGCUAGAGAUACUAGCUACAAAUCCUUACAUGAGGAUCACCCAUGUAGAAGGCUGUCCUAUCU | 0.0193 µM | 0.0394 µM | – | –
18 | GGAAAACAUGAGGAUCACCCAUGUGAGGAUAUCGAUGUCCAAAAACCCGUGCGGGACUCGAGAAGGCACUUGGA | 0.0431 µM | 0.057 µM | – | –
19 | GGCGAGUAAGGAUAUUUUAACCUACAGACGAGUGAUGGUUAAGAGAAGGUACAUGAGGAUCACCCAUGUCAUCC | 0.0162 µM | 0.0198 µM | – | –

Row | Sequence | apparent Kd [1] | apparent Kd [2] | apparent Kd [3] | apparent Kd [4]
20 | AUCUAGUCAGGAUAUACGAACCGAUGAAUCGGACGGAACGAACAUGAGGAUCACCCAUGUAGAAGGGACACUCA | 0.162 µM | 0.163 µM | – | –
21 | CGUACUCAAGUGAGGAUAUUGUCUCGGAUACGAAACAAGAAGGCACAUGAGGAUCACCCAUGUAGAGAGUACGA | 0.0162 µM | 0.0143 µM | – | –
22 | GUCACUAGAGGAUAUACAAUGGUAUAUGAUCCUAGAGACAUACAUGAGGAUCACCCAUGUAGAAGGCUAGUAAU | 0.0817 µM | 0.0466 µM | – | –
23 | AGCUGGUGACAGCAUCCAUCCUGACAUGAGGAUCACCCAUGUAGAAGGCUGUACGGUUACCGUACAGAGGAUAUACAAUGAUGG | 0.0101 µM | 0.0223 µM | – | –
24 | GUGGACGUCGUAGGAUAUGUAGGAUAUUCCUACAUGAGGAUCACCCAUGUUUACAUGGAAGAAGGACAGAAGGACGAUGUCCAG | – | – | 0.992 µM | 0.0162 µM
25 | ACGUAUCGUGUAGGAUAUGACCCAGGAAACUGGUCAGAAGGACAUGAGGAUCACCCAUGUAGAGUAUGUUAGGAUGACGUAUGC | 0.0425 µM | 0.305 µM | – | –
26 | CUUUUGUGAGGAUAUCAGGUGUGCUAGCGUACUGGUACAUCUGAGAAGGCACAUGAGGAUCACCCAUGUUCCUC | 0.0422 µM | 0.238 µM | – | –
27 | ACAUAAAUUCGAGGAUAUCGGUGAUAAAGAAGACGAGAAGGCGAUUUAAGAUAUAUGGUUAAAGACAUGAGGAUCACCCAUGUA | – | – | 0.0321 µM | 0.0297 µM
28 | AAGAAGUCAGGAUAUCGUGCUCGUCACUUGCGUGAUGAGUACGAGAAGGGACAUGAGGAUCACCCAUGUAAAGA | 0.0524 µM | 0.0525 µM | – | –
29 | CUGUUGGGCUCAGGAUAUCGGGUUUAACAUGAGGAUCACCCAUGUCGUCUGCGAAAGCAGAAUCACGAGAAGGGAGACCAGCGA | – | – | 0.0134 µM | 0.00753 µM
30 | AGAUCACAUGAGGAUCACCCAUGUGAGGAUAUGAUACUAUGUACUUCGGUACAUAGUAUCAGAAGGCGCGUGAA | 0.0298 µM | 0.0422 µM | – | –
31 | CGGUGACAUGAGGAUCACCCAUGUUAGGAUAUACAAAAGCUCGCUCAAGGGCGGCGAAGUAGAAGGAGCGUGCC | 0.0217 µM | 0.0297 µM | – | –
32 | UUUUAACAUGAGGAUCACCCAUGUGAGGAUAUCGAAAUUUAUAUUUAUAUUAAUUUUUCGAGAAGGCACAUUUU | 0.169 µM | 0.157 µM | – | –
33 | GUGCGGAACCUAGGAUAUCCGACAUGGACAGGUGGUAAGUCUCCCACAUGAGGAUCACCCAUGUAGGAGAAGGAGGAUCACGGG | 0.00684 µM | 0.00739 µM | – | –
34 | GCAUUUCAGUAAGGAUAUAUAAACAUGACGAUACAUGAGGAUCACCCAUGUGUAGAAGGUACUAAUACAUAUAAUGCAAUGGUC | 0.0266 µM | 0.0211 µM | – | –
35 | GUAGCUAUCGGAGGAUAUUCAUACUGGAAACGGACAUGAGGAUCACCCAUGUGGCGAAAGCCUUGGGAGAAGGUCGAUAGCUAC | – | – | 0.177 µM | 0.0101 µM
36 | CUUCGACAUGAGGAUCACCCAUGUCAGGAUAUUGUGUAUCGGGUUUUUUACGGAUAGGCAAGAAGGGAUGUGUG | 0.0356 µM | 0.0343 µM | – | –
37 | UUUAUAUAGUAAGGAUAUGUAUUAUUUUUUACAACAGAAGGUACUGACAUGAGGAUCACCCAUGUUUUAGUGUGGGCAUGUAGU | 0.296 µM | 0.364 µM | – | –
38 | AAACACGGAGGAUAUACAGGUUCGGGAAACCGAACCGGCUGACAUGAGGAUCACCCAUGUAGAAGGCCGAAAUA | 0.0193 µM | 0.0458 µM | – | –

Row | Sequence | apparent Kd [1] | apparent Kd [2] | apparent Kd [3] | apparent Kd [4]
39 | GCUAUCGGGUGAGGAUAUAUGAUUGUGAUUAAAAUAGAAGGCAUCUCAGAAGACAUGAGGAUCACCCAUGUAGUUAAGAUGGCA | – | – | 0.0341 µM | 0.0227 µM
40 | AAAAAGUCAGGAUAUGCGAAGGCGUCUGAUAGACGAGGCUAGCAGAAGGGACAUGAGGAUCACCCAUGUGGAAA | 0.0794 µM | 0.135 µM | – | –
41 | UGUACCGUUGGAACGCGUCGAGUACAUGAGGAUCACCCAUGUCAGGAUAUGUGGCGAAAGGUAGCACAGAAGGGACAUAGAAGA | 0.0326 µM | 0.0924 µM | – | –
42 | GUAGCAUACCGAGGAUAUUCCGGGCAUAAAUAAACAUGAGGAUCACCCAUGUGGCGAAAGCCUAGGGAGAAGGCGGAAUGCUAC | – | – | 0.0152 µM | 0.0136 µM
43 | AUUUGUAAUACAGGAUAUGUUAGUUUACAGUAGAUUGGUUAUUACUCAACUACAGAAGGGUAGUACAUGAGGAUCACCCAUGUA | – | – | 0.0207 µM | 0.0148 µM
44 | AAAGAGCGAGGAUAUGCGUGCCGGUGCGGCCAGCCGAUGUGACAUGAGGAUCACCCAUGUAGAAGGCGCAGAAA | 0.0143 µM | 0.0147 µM | – | –
45 | UGAAUGUAGGAGAAGGAGGACUUCAUGAGGAUCACCCAUGUGUUAGGACUUAGGAUAUUUGACGACAUGAGGAUCACCCAUGUG | – | – | 0.0625 µM | 0.0557 µM
46 | GGAAAACAUGAGGAUCACCCAUGUGAGGAUAUCGAUGUCCAAAGAGAGGUGCGGGACUCGAGAAGGCACUUGGA | 0.0459 µM | 0.0502 µM | – | –
47 | CCCGGUCUGGAGGAUAUUAUAGAGCGUGCUUAAUAAGAAGGUCAGACAUGAGGAUCACCCAUGUUCUUACCCGG | 0.0233 µM | 0.0538 µM | – | –
48 | UCGAAAAUGCAAGGAUAUCAAUUAUAGCUAAAUUAGACAUGAGGAUCACCCAUGUAAAUAUGGAGUGAGAAGGUGCAAUAAUUU | – | – | 0.453 µM | 0.174 µM
49 | CGAAGCCCGUAGAAGGGUGACAUGAGGAUCACCCAUGUGCGAGCGGAGGGAGUCAGCGGCUCGCCACAGGAUAUACGGAGCUCG | – | – | 0.151 µM | 0.0679 µM
50 | GUCAGCUCGUGAGGAUAUACAACACUGCUUCGGCAGUGUAUUAAGAUCACAUGAGGAUCACCCAUGUAGAAGGCACAAGCUGAU | 0.0159 µM | 0.271 µM | – | –
51 | UAUGUUUCGCAGAAGGGAACGGUUUAUAACAAUUCAGGAUAUGCGACAUGAGGAUCACCCAUGUAGCAGUAUAUAGGGUUGAAU | 0.0075 µM | 0.0459 µM | – | –
52 | GUCCUCAAGACAGGAUAUCCAUACAACGCGCUAGGAGAAGGGUCUACAUGAGGAUCACCCAUGUGAUUCUGAGAAUUUGGUGGG | 0.313 µM | 0.148 µM | – | –
53 | UUGUUGUGUGUAGGAUAUGCAUAUUAUUAUUAUGCAGAAGGACAUGAGGAUCACCCAUGUGUAUUAUUAUUAUAUAUUAUAUAU | 0.0246 µM | 0.0381 µM | – | –
54 | AAGUCGACGGUGAGGAUAUUGGUUGAACGACAGAUUAAGAAGGUACAUGAGGAUCACCCAUGUGGGUAACGUCG | 0.1 µM | 0.083 µM | – | –
55 | GCCUUAUCGGUCAGGAUAUACACCCGUCAGUUGUUGUAGAAGGGACAUGAGGAUCACCCAUGUACAUUACAUUG | 0.0218 µM | 0.0455 µM | – | –
56 | AGAAAGGCAGGAUAUACAUGAGGAUCACCCAUGUUAAGAAAGUGCGAAAGCACAAGAAGUAGAAGGGCCAAGAA | 0.023 µM | 0.0216 µM | – | –
